Assay results published in ChEMBL document CHEMBL4725467, “Antiferroptotic Activity of Phenothiazine Analogues: A Novel Therapeutic Strategy for Oxidative Stress Related Disease” (ACS Med Chem Lett, 2020).
Active and inactive are the calls of the source. The rule behind the calls is not given here.

How the values were obtained:
[1] = system: Lymphocyte; assay: Induction of ATP production in FRDA patient-derived lymphocyte at 2.5 uM incubated for 24 hrs by luciferase-linked ATPase enzymatic assay; type: functional, tissue-based; conditions: Homo sapiens
Procedure, shortened: (§1)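 Total cellular ATP in cultured FRDA lymphocytes after 24 h with compound in glucose-free medium with 25 mM galactose, to force OXPHOS dependence. Tested range 100 nM–2.5 μM. Expressed as percent of total ATP relative to untreated control.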

[2] = Inhibition of erastin-induced cell death in FRDA patient-derived fibroblast assessed as depletion of cellular ATP incubated for 12 hrs followed by erastin stimulation and measured after by luciferase-linked ATPase enzymatic assay; type: functional, tissue-based; conditions: Homo sapiens
Procedure, shortened: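 Primary FRDA patient fibroblasts treated with compound, then challenged with erastin (cystine-glutamate exchange inhibitor, GSH depletion). Cell death read as depletion of cellular ATP by a luciferase-linked kit assay.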

[3] = system: Lymphocyte; assay: Cytotoxicity against FRDA patient-derived lymphocyte at 0.25 to 2.5 uM incubated for 24 to 48 hrs by flow cytometry analysis; type: cell-based; conditions: human, dose 0.25-2.5 µM, time 24-48 hrs
Procedure, shortened: (§2)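 FRDA lymphocytes kept 24 h in glucose-free medium with galactose to force reliance on mitochondrial ATP. Viability by flow cytometry with dual staining, calcein-AM for live and ethidium homodimer-1 for dead cells. Percent live cells taken from a two-dimensional color density dot plot. Duplicates run in two independent experiments.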

[4] = system: Lymphocyte; assay: Anti-ferroptotic activity in FRDA patient-derived Lymphocyte assessed as reduction in RSL3-induced lipid peroxidation incubated for overnight followed by RSL3 stimulation and measured after 90 mins by FACS analysis; type: functional, cell-based; conditions: Homo sapiens, 1.5 h
Procedure, shortened: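 FRDA patient lymphocytes pretreated with a range of concentrations, then challenged with RSL3 (GPX4 inhibitor) at 2 μM; lipid peroxidation read with the C11-BODIPY581/591 fluorescent probe. EC50 taken from dose–response curves by nonlinear regression fit.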

[5] = system: Lymphocyte; assay: Induction of ATP production in FRDA patient-derived lymphocyte at 0.1 and 0.25 uM incubated for 24 hrs by luciferase-linked ATPase enzymatic assay; type: functional, tissue-based; conditions: Homo sapiens, dose microM 0.1-0.25, time 24.0 hrs; procedure, shortened: as §1
[6] = system: HepG2; assay: Inhibition of ferroptosis in human HepG2 cells assessed as increase in pAMPK/AMPK ratio at 1 uM incubated for 24 hrs by Western blot analysis; type: functional, cell-based
Procedure, shortened: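 HepG2 cells treated with or without compound. AMPK, p-AMPK and β-actin (loading control) detected by Western blot and quantified as p-AMPK/AMPK ratio. Triplicate experiments, mean ± SEM.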

[7] = system: Lymphocyte; assay: Induction of ATP production in FRDA patient-derived lymphocyte incubated for 24 hrs by luciferase-linked ATPase enzymatic assay; type: functional, tissue-based; conditions: Homo sapiens, dose microM 0.25-2.5, time 24.0 hrs; procedure, shortened: as §1
[8] = system: Lymphocyte; assay: Induction of ATP production in FRDA patient-derived lymphocyte at 0.1 uM incubated for 24 hrs by luciferase-linked ATPase enzymatic assay; type: functional, tissue-based; conditions: Homo sapiens; procedure, shortened: as §1
[9] = system: Lymphocyte; assay: Induction of mitochondria membrane potential depolarization in FRDA patient-derived lymphocyte at 2.5 uM incubated for 16 hrs by JC-1 probe based flow cytometry analysis; type: functional; conditions: Homo sapiens
Procedure, shortened: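 Mitochondrial inner membrane potential in FRDA lymphocytes measured by flow cytometry with the ratiometric probe JC-1. Percent of cells with intact Δψm taken from a two-dimensional color density dot plot. Duplicates run in two independent runs.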

[10] = system: Lymphocyte; assay: Induction of ATP production in FRDA patient-derived lymphocyte at 0.1 to 2.5 uM incubated for 24 hrs by luciferase-linked ATPase enzymatic assay; type: functional, tissue-based; conditions: Homo sapiens, dose microM 0.1-2.5, time 24.0 hrs; procedure, shortened: as §1
[11] = system: Lymphocyte; assay: Cytotoxicity against FRDA patient-derived lymphocyte at 2.5 uM incubated for 24 to 48 hrs by flow cytometry analysis; type: cell-based; conditions: human, time 24-48 hrs; procedure, shortened: as §2
[12] = system: Lymphocyte; assay: Induction of ATP production in FRDA patient-derived lymphocyte at 0.1 to 0.5 uM incubated for 24 hrs by luciferase-linked ATPase enzymatic assay; type: functional, tissue-based; conditions: Homo sapiens, dose microM 0.1-0.5, time 24.0 hrs; procedure, shortened: as §1

EC50 [4] [nM]	SMILES	EC50 [2] [nM]	Activity [9]	Activity [11]	also measured
70	CCCCCCCCCCCCCCCCc1cc2nc3ccc(N(C)C)cc3sc-2cc1=[N+](C)C.[I-]	55	–	–	Activity [1]: inactive; Activity [3]: Non-Toxic; Activity [5]: Active
–	CN(C)c1ccc2nc3ccc(=[N+](C)C)cc-3sc2c1	–	Active	–	pAMPK/AMPK ratio increase (active/not active) [6]: inactive; Activity [7]: inactive; Activity [8]: Active
38	CCCCCCCCCCc1cc2nc3ccc(N(C)C)cc3sc-2cc1=[N+](C)C.[I-]	29	Active	Toxic	pAMPK/AMPK ratio increase (active/not active) [6]: Active; Activity [10]: inactive
76	CCCCCCCCc1cc2nc3ccc(N(C)C)cc3sc-2cc1=[N+](C)C.[I-]	39	Active	Toxic	Activity [10]: inactive
16	CCCCCCCCCCCCc1cc2nc3ccc(N(C)C)cc3sc-2cc1=O	15	Active	–	Activity [1]: inactive; Activity [12]: Active; Activity [3]: Non-Toxic
54	CCCCCCCCCCCCc1cc2nc3ccc(N(C)C)cc3sc-2cc1=[N+](C)C.[I-]	35	Active	Toxic	–
26	CN(C)c1ccc2nc3ccc(=O)cc-3sc2c1	27	Active	–	pAMPK/AMPK ratio increase (active/not active) [6]: Active
48	CCOC(=O)c1ccc(NC2CCCCC2)c(N)c1	33	–	–	–
12	CCCCCCCCCc1cc2nc3ccc(N(C)C)cc3sc-2cc1=O	11	Active	Toxic	Activity [8]: Active
88	CN(C)c1ccc2nc3ccc(N(C)C)cc3[s+]c2c1.[Cl-] [METHYLENE BLUE ANHYDROUS]	43	–	Toxic	–
53	CCCCCCCCCc1cc2nc3ccc(N(C)C)cc3sc-2cc1=[N+](C)C.[I-]	37	Active	Toxic	Activity [10]: inactive
9	CCCCCCCCCCc1cc2nc3ccc(N(C)C)cc3sc-2cc1=O	10	Active	Toxic	pAMPK/AMPK ratio increase (active/not active) [6]: Active; Activity [8]: Active
14	CCCCCCCCc1cc2nc3ccc(N(C)C)cc3sc-2cc1=O	15	Active	Toxic	Activity [8]: Active
> 500	Cc1c(C)c2c(c(C)c1O)CC[C@@](C)(CCC[C@H](C)CCC[C@H](C)CCCC(C)C)O2 [ALPHA-TOCOPHEROL]	> 500	–	–	–
> 2500	CC(=O)N1c2ccc(N(C)C)cc2Sc2cc(N(C)C)ccc21	–	–	–	–
22	Clc1cccc(CNC2=Nc3ccccc3NC23CCNCC3)c1	22	–	–	–
25	CCCCCCCCCCCCCCCCc1cc2nc3ccc(N(C)C)cc3sc-2cc1=O	22	–	–	Activity [1]: inactive; Activity [12]: Active; Activity [3]: Non-Toxic
